Experimental data reported in article PMC3646584 (Journal of medicinal chemistry, 2013).

How the values were obtained:
[1] = tested on: BNL 1ME A.7R.1 allografts; assay: Syngeneic hepatocellular carcinoma allograft model; format: in vivo, Balb/c mice; details: 5 mg/kg ip daily for seven days
Method in brief: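 Male Balb/c mice, 8 weeks old, received 10^7 syngeneic hepatocarcinoma cells in 200 μL sterile PBS subcutaneously in the dorsal region. At ~100 mm3, fifteen mice were randomised into three groups of five. Groups got vehicle (0.9% NaCl, 5% PEG 400, 0.5% Tween 80), test compound, or reference, each at 5 mg/kg ip daily for 7 days. Body weight was tracked as mean ± SEM; two-sided Student's t test.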

HeLa cells [2] = assay: ROS production; format: cell-based, human; details: HE or H2-DCFDA, 24 or 48 h
Method in brief: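 After 24 or 48 h exposure to the test compound (DMSO at most 0.25%), cells were stained with hydroethidine (HE) or H2-DCFDA and ROS were read by flow cytometry. Results are the mean ± SEM from three independent experiments.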

[3] = Cytotoxicity for PHA-stimulated peripheral blood lymphocytes; format: cell-based; details: human, PHA-stimulated (proliferating) peripheral blood lymphocytes
Method in brief: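 PBLs from healthy donors were isolated on a Lymphoprep gradient, washed, and rested overnight at 1.0 × 10^6 cells/mL in RPMI-1640 with 10% FBS. Nonadherent cells were reseeded at 5 × 10^5 cells/mL in growth medium containing 2.5 μg/mL PHA. Graded compound was added and viability read by MTT after 72 h. IC50 is given as mean ± SEM of three separate experiments.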

[4] = Cytotoxicity for resting peripheral blood lymphocytes; format: cell-based; details: human
Method in brief: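 Donor PBLs were separated on a Lymphoprep gradient, washed, and kept overnight in RPMI-1640 with 10% FBS. Nonadherent cells were resuspended at 5 × 10^5 cells/mL without PHA (resting) and exposed to graded compound for 72 h. Viability was read by MTT. IC50 is given as mean ± SEM from three separate experiments.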

[5] = tested on: panel of seven human cancer cell lines; assay: Antiproliferative activity across the panel of seven human cancer cell lines; format: cell-based; details: read-out: IC50 values across the cell line panel
Method in brief: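 Jurkat, SEM and HL-60 cells were grown in RPMI-1640; MCF-7, A549, HeLa and HT-29 cells in DMEM; both with 10% FBS plus penicillin/streptomycin. 8 × 10^3 cells/well were held 18 h at 37 °C, 5% CO2, then given fresh medium with graded compound (DMSO ≤0.25%) for 72 h. Viability was read by MTT. […] Mean ± SE, ≥3 independent experiments.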

[6] = tested on: Jurkat, HT-29, and HeLa cells; assay: Cell cycle analysis by flow cytometry; format: cell-based, human; details: for lowest concentration giving a rise in G2/M cells: 24 h treatment
Method in brief: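 Cells were treated for 24 h with graded compound concentrations (HeLa: 5 × 10^5 exponentially growing cells). They were collected, fixed in ice-cold 70% ethanol, and treated with lysis buffer containing RNase A and 0.1% Triton X-100. After PI staining, DNA content was read by flow cytometry. Cell-cycle phase percentages came from DNA histogram analysis.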

HeLa cells [7] = assay: Western blot analysis of cell cycle and apoptosis proteins; format: cell-based, human
Method in brief: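 HeLa cells were treated for 24 or 48 h. They were washed twice in ice-cold PBS and lysed on ice for 30 min, and the lysates were cleared at 15000g, 4 °C, 10 min. Protein was measured by BCA, and 20 μg per lane was run on 7.5–15% SDS–PAGE, then blotted to PVDF and blocked overnight at 4 °C. Membranes were probed 2 h at room temperature for cyclin B, p-cdc2 Tyr15, PARP and Xiap, with peroxidase secondary for 60 min and ECL detection. They were stripped and reprobed for β-actin.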

HeLa cells [8] = assay: Annexin-V/PI apoptosis assay; format: cell-based, human; details: 24 or 48 h, concentration- and time-dependent
HeLa cells [9] = assay: Mitochondrial membrane potential; format: cell-based, human; details: JC-1, 24 or 48 h
Method in brief: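 HeLa cells exposed to the test compound at the stated concentrations for 24 or 48 h, with DMSO at no more than 0.25%, then stained with the lipophilic cationic dye JC-1 to monitor mitochondrial membrane potential. Values are the mean ± SEM of three independent experiments.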

A549 = assay: In vitro cell growth inhibition; format: cell-based; details: Homo sapiens
A549-T12 = assay: Cell growth inhibition, drug-resistant cell line study; format: cell-based, human; details: for IC50: Homo sapiens; for resistance ratio: IC50 A549-T12 / IC50 A549
Method in brief: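 Cells seeded at 8 × 10^3 per well and preincubated 18 h at 37 °C in humidified 5% CO2. Medium then replaced with fresh medium holding test compound at several concentrations (10 mM DMSO stocks; final DMSO ≤0.25%) for 72 h at 37 °C. Viability by MTT. […] Parental A549 grown in DMEM with 10% FBS.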

Row | IC50 (A549) [nM] | IC50 (A549-T12) [nM] | Structure (SMILES) | body weight change during treatment [1] | ROS production vs control cells (HeLa cells [2]) | IC50 at 72 h [3] [nM] | IC50 at 72 h [4] [nM] | IC50 [5] [nM] | cells arrested in G2/M ([6]; 24 h, at higher concentrations) | lowest concentration giving a rise in G2/M cells [6] [nM] | cyclin B expression (HeLa cells [7]; 10 or 100 nM, 24 or 48 h) | expression of phosphorylated cdc2 (Tyr15) (HeLa cells [7]; 10 or 100 nM, 24 or 48 h) | concentration at which PARP cleavage was detectable (HeLa cells [7]; 24 h) [nM] | Xiap expression (HeLa cells [7]; 24 h, even at 10 nM) | caspase activation (HeLa cells [7]; Western blot, HeLa) | annexin-V-positive cells vs control (HeLa cells [8]) | proportion of cells with depolarized mitochondria (HeLa cells [9]) | resistance ratio (A549-T12)
1 |  |  | COC(=O)c1sc2cc(OC)ccc2c1Nc1cc(OC)c(OC)c(OC)c1 [4i, Methyl 6-Methoxy-3-[(3,4,5-trimethoxyphenyl)amino]-1-benzo-[b]thiophene-2-carboxylate] | only a small decrease in body weight | induced the production of significant amounts of ROS | 2800 ± 1200 | > 10000 | 0.28 to 10 | more than 80% | 20 | no significant variations | dramatic decrease | 10 | almost eliminated | induced proteolytic cleavage of caspase-9 and caspase-3 | accumulation of annexin-V-positive cells | time- and concentration-dependent increase | 
2 | 8.5 ± 1.9 | 12.6 ± 2.9 | COC(=O)c1sc2ncccc2c1Nc1cc(OC)c(OC)c(OC)c1 [4l, Methyl 3-[(3,4,5-Trimethoxyphenyl)amino]thieno[2,3-b]pyridine-2-carboxylate] |  |  |  |  |  |  |  |  |  |  |  |  |  |  | 1.5
3 | 16.2 ± 4.4 | 19.5 ± 2.3 | CCOC(=O)c1sc2ncccc2c1Nc1cc(OC)c(OC)c(OC)c1 [4m, Ethyl 3-[(3,4,5-Trimethoxyphenyl)amino]thieno[2,3-b]pyridine-2-carboxylate] |  |  |  |  |  |  |  |  |  |  |  |  |  |  | 1.2
4 |  |  | COC(=O)c1sc2nc(C)ccc2c1Nc1cc(OC)c(OC)c(OC)c1 [4n, Methyl 6-Methyl-3-[(3,4,5-trimethoxyphenyl)amino]thieno[2,3-b]pyridine-2-carboxylate] |  | induced the production of significant amounts of ROS |  | > 10000 |  |  | 20 |  |  |  |  |  | accumulation of annexin-V-positive cells | time- and concentration-dependent increase | 
